Experimental data as given in paper PMC3204611 (Cancer prevention research (Philadelphia, Pa.), 2010).
“Also recorded” adds a separate entry of the source. Where two headings read alike, the source gives them in different places.

Legend:
[1] = rats, 7 days, cited from earlier work
[2] = doses significantly higher than needed for chemopreventive activity; cited from earlier work
[3] = Stability of 9cUAB30 in spiked human plasma and urine stored at -70 °C; assay type: in vitro ADME
Outline: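 Blank human plasma and urine were spiked from a 1 μg/mL stock standard to 10 and 40 ng/mL (plasma, urine) and 100 ng/mL (urine only), then held at -70 °C for 12 weeks. Samples were run in triplicate by LC-MS/MS after liquid-liquid extraction with 9-cis-RA as internal standard. LLOQ was 1.56 ng/mL.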

[4] = Single-dose pharmacokinetics of 9cUAB30 in healthy volunteers; assay type: in vivo, human
[5] = tested on: RAR; conditions: relative to 9-cis-RA and other RA; cited from earlier work
[6] = Toxicity / adverse events; assay type: in vivo, human
Outline: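 Healthy adults aged 18-65 years took one oral dose (5, 10 or 20 mg) in the morning on an empty stomach. Dose cohorts were escalated in sequence and subjects stayed 24 h as inpatients. Toxicity was assessed on day 8, with contact on day 30, and graded by NCI-CTCAE. Serum TG was taken at screening, 24 h and day 8. Dose versus TG change was tested by Jonckheere-Terpstra.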

[7] = tested on: human breast cancer cells; conditions: cited from earlier work
[8] = tested on: Human hepatocytes; conditions: treatment up to 50 μmol/L; cited from earlier work
[9] = tested on: N-methyl-N-nitrosourea (MNU)-induced mammary cancer; conditions: cited from earlier work; for average tumors per animal: controls 6.0
[10] = tested on: KLF4-mediated tumor initiation; conditions: cited from earlier work
[11] = tested on: colony formation; conditions: 0.1 μmol/L (29 ng/mL); cited from earlier work
[12] = single dose 5, 10 or 20 mg, 14 subjects
[13] = single dose 5, 10 or 20 mg, all subjects n = 14

## CC1=C(/C=C/C(C)=C\C=C\C(C)=C\C(=O)O)C(C)(C)CCC1 [9-cis-RA, 9-cis-retinoic acid, reference compound]
[1]; 60 mg/kg of diet
  increase of serum TGs compared to untreated controls: 5 fold

## CC(=C/C=C/C(C)=C/C(=O)O)/C=C1\CCCc2ccccc21 [9cUAB30, (2E,4E,6Z,8E)-8-(3′,4′-Dihydro-1′(2′H)-naphthalen-1′-ylidene)-3,7-dimethyl-2,4,6-octatrienoic Acid]
[1]; 200 or 800 mg/kg of diet
  effect on serum TG levels: did not affect serum TG levels
[2]
  toxicity in animal models: toxicity was not reported
[3]; human plasma, −70 °C, 10 and 40 ng/mL
  stability in plasma: stable for 12 weeks
[3]; human urine, −70 °C, 10, 40 and 100 ng/mL
  stability in urine: stable for 12 weeks
[4]; assuming 1 compartment, first-order elimination, extrapolated from 20-mg dose
  dose required to achieve maximal concentrations of 0.294 μg/mL: 60 mg
[4]; human, urine and plasma, po
  CL renal: 0.3 to 1.72 mL/min
[4]; single oral dose, fasted healthy volunteers
  oral availability: orally available
[5]
  RAR-binding activity: little or no RAR-binding activity
[6]; 10-mg dose level, 6 subjects
  patients with grade 2 toxicity: 1
[6]; day 8, all subjects, screening 116 ± 34.8
  Mean TG levels: 114 ± 44.5
[6]; differences between the treatment groups 5, 10, 20 mg
  change in TG levels from baseline: not statistically significant; also recorded: did not significantly increase change in serum TGs
[6]; dose level 5 mg
  subjects with ≥ grade 2 toxicity: No subjects
[6]; dose level 20 mg
  subjects with ≥ grade 2 toxicity: No subjects
[6]; [12]
  grade 3 or 4 toxicities: no grade 3 or 4 toxicities reported
  patients experiencing grade 2 toxicity: 1
  tolerability: well tolerated
[6]; [13]
  Diarrhea, Grade II, patients (%): 0
  Dizziness, Grade I, patients (%): 0
  Elevated chloride, Grade II, patients (%): 0
  Elevation in cholesterol, Grade II, patients (%): 0
  Elevation in triglycerides, Grade II, patients (%): 0
  Fatigue, Grade I, patients (%): 0
  Headache, Grade II, patients (%): 0
  Nasal congestion, Grade II, patients (%): 0
  Nausea and vomiting, Grade I, patients (%): 0
  Reduced hemoglobin, Grade II, patients (%): 0
[7]
  cell proliferation: significant inhibition of cell proliferation
[8]
  cytotoxicity: no signs of cytotoxicity
[9]; 200 mg/kg/d diet
  decrease of MNU-induced mammary cancer incidence compared to controls: 63%
[9]; 9cUAB30 150 mg/kg of diet
  average tumors per animal: 4.3 tumors per animal
[10]
  concentration required to prevent KLF4-mediated tumor initiation: 1 µmol/L
[10]; printed conversion of 1 μmol/L
  concentration required to prevent KLF4-mediated tumor initiation: 294 ng/mL
[11]
  colony formation, % of untreated cells: 62%

## CC/C(=C(\c1ccccc1)c1ccc(OCCN(C)C)cc1)c1ccccc1 [tamoxifen, reference compound]
[9]; tamoxifen 0.4 mg/kg of diet
  average tumors per animal: 4.6 tumors per animal
